Drawing on ChEMBL document CHEMBL4190231, “Anti-Cryptococcus Phenalenones and Cyclic Tetrapeptides from Auxarthron pseudauxarthron” (J Nat Prod, 2017), this text covers MIC and IC50 for six compounds.

The term IC50 denotes the concentration that inhibits the measured activity by half. Higher therefore signals lower potency.

Molecules are shown by their SMILES. In brackets after ≈: the same amount, converted by molar mass.

One assay relates to Cryptococcus neoformans. Description: Antifungal activity against Cryptococcus neoformans H99 after 48 hrs by resazurin assay. It counts as functional. The following applies: var grubii H99 , read-out: MIC100. In outline:
(§1)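 Broth serial dilution MIC per NCCLS, in 96-well plates with YM medium (1% maltose extract, 0.2% yeast extract, 0.4% agar). Compounds were dissolved in DMSO and diluted in medium, with amphotericin B as positive control. Incubation was at 25 °C, read at 24 h for C. albicans and 48 h for C. neoformans. Read-outs were visual, OD and PrestoBlue resazurin. MIC is the lowest concentration giving 100% inhibition versus untreated growth.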
On the technique in general: Resazurin is reduced to fluorescent resorufin, in cell work by metabolically active cells.

A further assay has as its system Candida albicans. Nature of the assay: Antifungal activity against Candida albicans ATCC 10231 after 24 hrs by resazurin assay. The assay is classed as functional. The following applies: ATCC 10231, 24 h, read-out: MIC100. The gist of the method:
as §1

For another assay, the system named is MDA-MB-231. Description: Cytotoxicity against human MDA-MB-231 cells by Celltiter-Glo assay. The assay is classed as functional, cell-based. In outline:
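Viability was measured with CellTiter-Glo reagent added 1:1 to well medium. Plates were kept foil-covered and shaken 2 min at room temperature, paused 2 min, then shaken another 2 min. Luminescence was read on a plate reader.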
On the technique in general: In ATP-based viability assays light output follows the ATP content of the culture.

A further assay concerns MDA-MB-453. Nature of the assay: Cytotoxicity against human MDA-MB-453 cells by Celltiter-Glo assay. It counts as functional, cell-based.

For the compound `COc1cc(O)c2c3c(c(O)cc(C)c13)C1=C(C)C(=O)CC1(O)C2=O` (configuration not stated), the MIC was 25.6 mg/L (≈ 75.2 µM) in the assay with Cryptococcus neoformans and 51.2 mg/L (≈ 150 µM) with Candida albicans. For the same compound, the half-maximal inhibitory concentration (IC50) in the assay on MDA-MB-231 and with MDA-MB-453 was above 20 µM each time.
On to `CCC(=O)C(C)C1(O)C(=O)c2c(O)cc(C)c3c(OC)cc(O)c(c23)C1=O` (configuration not stated), for which the MIC in the assay on Cryptococcus neoformans and in the assay with Candida albicans was 6.4 mg/L (≈ 17.2 µM) in each case. Moreover, the half-maximal inhibitory concentration (IC50) in the assay on MDA-MB-231 and in the assay on MDA-MB-453 was above 20 µM in each case.
With `COc1cc(O)c2c3c(c(O)cc(C)c13)C(=O)C(O)(CC(C)=O)C2=O` (configuration not stated), the MIC in the assay with Cryptococcus neoformans and in the assay on Candida albicans was 51.2 mg/L (≈ 149 µM) throughout. In addition, the half-maximal inhibitory concentration (IC50) in the assay on MDA-MB-231 and in the assay on MDA-MB-453 was above 20 µM in each case.
For `CCC(=O)CC1(O)C(=O)c2c(O)cc(C)c3c(OC)cc(O)c(c23)C1=O` (configuration not stated), the MIC with Cryptococcus neoformans was 12.8 mg/L (≈ 35.7 µM); with Candida albicans, 25.6 mg/L (≈ 71.4 µM). Also, the concentration for half-maximal inhibition (IC50) with MDA-MB-231 and in the assay with MDA-MB-453 was above 20 µM throughout.
As for `COc1cc(O)c2c3c(c(O)cc(C)c13)C(=O)C(O)(C(C)C(C)=O)C2=O` (configuration not stated), the MIC in the assay on Cryptococcus neoformans and in the assay with Candida albicans was 3.2 mg/L (≈ 8.93 µM) in each case. The concentration for half-maximal inhibition (IC50) in the assay on MDA-MB-231 and with MDA-MB-453 was above 20 µM throughout.
On to `C[C@@H]1[C@H](O)[C@@H](C)/C=C/C=C/C=C/C=C/C=C/C=C/C=C/[C@H](O[C@@H]2O[C@H](C)[C@@H](O)[C@H](N)[C@@H]2O)C[C@@H]2O[C@](O)(C[C@@H](O)C[C@@H](O)[C@H](O)CC[C@@H](O)C[C@@H](O)CC(=O)O[C@H]1C)C[C@H](O)[C@H]2C(=O)O` [AMPHOTERICIN B], for which the MIC in the assay with Cryptococcus neoformans and with Candida albicans was 0.8 mg/L (≈ 0.866 µM) in each case.
